Measurements taken from ChEMBL document CHEMBL2151003, “Synthesis and antitumor activity of ring A modified glycyrrhetinic acid derivatives” (Eur J Med Chem, 2011).

Experiments:
Format in all cases: functional, cell-based
[1] = Cytotoxicity against human 518A2 cells after 96 hrs by SRB assay
Summary of the method: (§1)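 Monolayer cultures in RPMI 1640 with 10% heat-inactivated FBS and penicillin/streptomycin, 37 °C, 5% CO2. Exponentially growing cells were seeded, then treated 24 h later with serial dilutions (0–30 µM; DMSO or DMF ≤0.5% final) for 96 h. Cells were fixed with 10% TCA at 4 °C, stained with 0.4% SRB and solubilized in 10 mM Tris base; A570 was read. IC50 came from semi-log dose–response curves, ≥3 independent experiments.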

DLD-1 = experiment: Cytotoxicity against human DLD1 cells after 96 hrs by SRB assay; summary of the method: as §1
8505C = experiment: Cytotoxicity against human 8505C cells after 96 hrs by SRB assay; summary of the method: as §1
SW-1736 = experiment: Cytotoxicity against human SW1736 cells after 96 hrs by SRB assay; summary of the method: as §1
[2] = Cytotoxicity against human A253 cells after 96 hrs by SRB assay; summary of the method: as §1
[3] = Cytotoxicity against human Lipo cells after 96 hrs by SRB assay; summary of the method: as §1
A549 = experiment: Cytotoxicity against human A549 cells after 96 hrs by SRB assay; summary of the method: as §1
MCF7 = experiment: Cytotoxicity against human MCF7 cells after 96 hrs by SRB assay; summary of the method: as §1
A2780 = experiment: Cytotoxicity against human A2780 cells after 96 hrs by SRB assay; summary of the method: as §1

Compound | IC50 [1] [µmol] | IC50 (DLD-1) [µmol] | IC50 (8505C) [µmol] | IC50 (SW-1736) [µmol] | IC50 [2] [µmol] | IC50 [3] [µmol] | IC50 (A549) [µmol] | IC50 (MCF7) [µmol] | IC50 (A2780) [µmol]
COC(=O)[C@@]1(C)CC[C@]2(C)CC[C@]3(C)C(=CC(=O)[C@@H]4[C@@]5(C)CC[C@H](OC(=O)[C@H](CSCc6ccccc6)NC(=O)OC(C)(C)C)C(C)(C)[C@@H]5CC[C@]43C)[C@@H]2C1 | > 30 | > 30 | > 30 | > 30 | > 30 | > 30 | > 30 |  | 
COC(=O)[C@@]1(C)CC[C@]2(C)CC[C@]3(C)C(=CC(=O)[C@@H]4[C@@]5(C)CC[C@H](OC(=O)CCC(=O)O)C(C)(C)[C@@H]5CC[C@]43C)[C@@H]2C1 | > 30 | > 30 | > 30 |  | > 30 | > 30 | > 30 |  | 
COC(=O)[C@@]1(C)CC[C@]2(C)CC[C@]3(C)C(=CC(=O)[C@@H]4[C@@]5(C)Cc6nccnc6C(C)(C)[C@@H]5CC[C@]43C)[C@@H]2C1 | > 30 | > 30 | > 30 | > 30 | > 30 | > 30 | > 30 | > 30 | > 30
COC(=O)[C@@]1(C)CC[C@]2(C)CC[C@]3(C)C(=CC(=O)[C@@H]4[C@@]5(C)CC[C@H](OS(=O)(=O)c6ccc(C)cc6)C(C)(C)[C@@H]5CC[C@]43C)[C@@H]2C1 | > 30 | > 30 | > 30 |  | > 30 | > 30 | > 30 |  | 
COC(=O)[C@@]1(C)CC[C@]2(C)CC[C@]3(C)C(=CC(=O)[C@@H]4[C@@]5(C)CC/C(=N\OC(C)C)C(C)(C)[C@@H]5CC[C@]43C)[C@@H]2C1 | > 30 | > 30 | > 30 | > 30 | > 30 | > 30 | > 30 | > 30 | > 30
COC(=O)[C@@]1(C)CC[C@]2(C)CC[C@]3(C)C(=CC(=O)[C@@H]4[C@@]5(C)CC[C@H](OC(=O)[C@H](CO[Si](C)(C)C(C)(C)C)NC(=O)OC(C)(C)C)C(C)(C)[C@@H]5CC[C@]43C)[C@@H]2C1 | > 30 | > 30 | > 30 |  | 28.59 | > 30 | > 30 |  | 
C=C(C)[C@@H]1CC[C@]2(C)[C@H](C(=O)C=C3[C@@H]4C[C@@](C)(C(=O)OCC)CC[C@]4(C)CC[C@]32C)[C@@]1(C)CCC(=O)O | > 30 | > 30 | > 30 | > 30 | > 30 | > 30 | > 30 | > 30 | > 30
CCOC(=O)[C@@]1(C)CC[C@]2(C)CC[C@]3(C)C(=CC(=O)[C@@H]4[C@@]5(C)CC[C@H](OC(=O)CCC(=O)O)C(C)(C)[C@@H]5CC[C@]43C)[C@@H]2C1 | 28.99 | > 30 | > 30 |  | > 30 | > 30 | > 30 |  | 
COC(=O)[C@@]1(C)CC[C@]2(C)CC[C@]3(C)C(=CC(=O)[C@@H]4[C@@]5(C)CC[C@H](OC(=O)[C@H](CSC(=O)OC(C)(C)C)NC(=O)OC(C)(C)C)C(C)(C)[C@@H]5CC[C@]43C)[C@@H]2C1 | > 30 | > 30 | > 30 | > 30 | > 30 | > 30 | > 30 |  | 
